Reference: ChEMBL document CHEMBL1275265, “Synthesis and biological evaluation of N-antipyrine-4-substituted amino-3-chloromaleimide derivatives” (Eur J Med Chem, 2010)
Converted amounts (≈) assume the structure as drawn. The source made the active and inactive calls. The calls are words filed in the database; no cut-off is given here.

How the values were obtained:
Mus musculus [1] = test: Antinociceptive activity in ip dosed Swiss mouse assessed as inhibition of acetic acid-induced abdominal contraction administered 30 mins before acetic acid challenge measured after 20 mins; assay type: functional; conditions: Abdominal cavity, read-out: ID50 (the source's name)
Outline: (§1)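 Writhing dose-response in mice: compounds at 0.1–10 mg/kg and standard drugs at 10–100 mg/kg, i.p. in Tween 80/saline, 30 min before i.p. 0.6% acetic acid. Constrictions and stretches were counted for 20 min at 20–22 °C, with six to eight animals per group. ID50 (dose halving the response versus control) was given as geometric mean with 95% confidence limits.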

Staphylococcus aureus [2] = test: Antibacterial activity against Staphylococcus aureus ATCC 6538P at < 100 ug/mL by agar dilution method; assay type: functional, organism-based
Outline: (§2)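 Agar dilution on 1 mL Mueller-Hinton agar slants. Compounds were serially two-fold diluted in DMSO (final DMSO ≤2%) to give 10–100 µg/mL in the medium. Bacteria were grown on MHA at 35 °C for 24 h, suspended in 0.86% saline at 1.5 × 10^8 cell/mL (0.5 McFarland), and 1 µL was added per slant. Slants were incubated at 35 °C. Drug-free blank included; each assay run three times; MIC recorded.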

Salmonella typhimurium = test: Antibacterial activity against Salmonella Typhimurium ATCC 14028 at < 100 ug/mL by agar dilution method; assay type: functional, organism-based; conditions: Salmonella enterica subsp. enterica serovar Typhimurium; outline: as §2
Bacillus cereus = test: Antibacterial activity against Bacillus cereus ATCC 14579 at < 100 ug/mL by agar dilution method; assay type: functional; outline: as §2
Staphylococcus aureus [3] = test: Antibacterial activity against Staphylococcus aureus ATCC 6538P by agar dilution method; assay type: functional
Streptococcus agalactiae = test: Antibacterial activity against Streptococcus agalactiae ATCC 13813 at < 100 ug/mL by agar dilution method; assay type: functional; outline: as §2
Mus musculus [4] = test: Antinociceptive activity in Swiss mouse assessed as inhibition of acetic acid-induced abdominal contraction at 0.1 to 100 mg/kg, ip administered 30 mins before acetic acid challenge measured after 20 mins relative to control; assay type: functional, Abdominal cavity; conditions: dose mg/kg 0.1-100; route intraperitoneal; outline: as §1
Pseudomonas aeruginosa = test: Antibacterial activity against Pseudomonas aeruginosa ATCC 27853 at < 100 ug/mL by agar dilution method; assay type: functional, organism-based; outline: as §2
Proteus mirabilis = test: Antibacterial activity against Proteus mirabilis ATCC 25933 at < 100 ug/mL by agar dilution method; assay type: functional, organism-based; outline: as §2
Escherichia coli = test: Antibacterial activity against Escherichia coli ATCC 11775 at < 100 ug/mL by agar dilution method; assay type: functional, organism-based; outline: as §2
[5] = tested on: Staphylococcus saprophyticus; test: Antibacterial activity against Staphylococcus saprophyticus ATCC 35552 at < 100 ug/mL by agar dilution method; assay type: functional, organism-based; outline: as §2
Enterobacter cloacae = test: Antibacterial activity against Enterobacter cloacae ATCC 35030 at < 100 ug/mL by agar dilution method; assay type: functional, organism-based; outline: as §2
Bacillus subtilis = test: Antibacterial activity against Bacillus subtilis ATCC 23858 at < 100 ug/mL by agar dilution method; assay type: functional, organism-based; outline: as §2
Mus musculus [6] = species: Mus musculus; test: Antinociceptive activity in mouse assessed as inhibition of acetic acid-induced writhing; assay type: functional; conditions: read-out: ID50 (the source's name)
Mus musculus [7] = test: Antinociceptive activity in Swiss mouse assessed as inhibition of acetic acid-induced writhing at 10 mg/kg, ip administered 30 mins before acetic acid challenge measured after 20 mins relative to control; assay type: functional; conditions: route intraperitoneal
Outline: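 Mice were given 10 mg/kg i.p. in Tween 80/0.9% NaCl (Tween ≤5%) 30 min before i.p. 0.6% acetic acid, at 20–22 °C. Abdominal constrictions plus hind-limb stretching were counted cumulatively over 20 min in individual funnels. Groups of six, randomized and blinded. Inhibition was calculated versus vehicle controls (10 ml/kg i.p.); ANOVA with Dunnett's test.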

Mus musculus [8] = test: Antinociceptive activity in Swiss mouse assessed as inhibition of formalin-induced paw licking activity at 10 mg/kg, ip administered 30 mins before formalin challenge measured after 5 mins; assay type: functional; conditions: route intraperitoneal
Outline: (§3)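 Formalin test in mice pretreated i.p. with vehicle or 10 mg/kg test agent 30 min before formalin injection. Animals were acclimatized 5 min in a glass cylinder with an angled mirror. Licking time was recorded for the early phase (0–5 min) and the late phase (15–30 min) after formalin. Values are mean ± S.E.M.; ANOVA with Dunnett's test.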

Mus musculus [9] = test: Ratio of compound to acetyl salicylic acid activity against formalin-induced paw licking activity in Swiss mouse at 10 mg/kg, ip administered 30 mins before formalin challenge measured after 15 to 30 mins; assay type: functional; conditions: route intraperitoneal
Mus musculus [10] = test: Ratio of acetyl salicylic acid ID50 to compound ID50 for inhibition of acetic acid-induced abdominal contraction in ip dosed Swiss mouse; assay type: functional, Abdominal cavity
Mus musculus [11] = test: Antinociceptive activity in Swiss mouse assessed as inhibition of formalin-induced paw licking activity at 10 mg/kg, ip administered 30 mins before formalin challenge measured after 15 to 30 mins; assay type: functional; conditions: route intraperitoneal; outline: as §3
Mus musculus [12] = test: Ratio of metamizole ID50 to compound ID50 for inhibition of acetic acid-induced abdominal contraction in ip dosed Swiss mouse; assay type: functional, Abdominal cavity
[13] = Toxicity in Artemia salina assessed as mortality after 24 hrs; assay type: organism-based; conditions: in vivo
Outline: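 Artemia salina hatched at pH 9.0 (Na2CO3), 25 °C, strong aeration, continuous light (2000 Lux). Phototropic nauplii were collected about 12 h after hatching, and groups of 10 were exposed per well to various compound concentrations for 24 h. Survivors were counted and % deaths calculated.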

| SMILES | ED50 (Mus musculus [1]) | Activity (Staphylococcus aureus [2]) | Activity (Salmonella typhimurium) | Activity (Bacillus cereus) | Activity (Streptococcus agalactiae) | inhibition (INH) (Mus musculus [4]) | Activity (Pseudomonas aeruginosa) | Activity (Proteus mirabilis) | Activity (Escherichia coli) | Activity [5] | Activity (Enterobacter cloacae) | Activity (Bacillus subtilis) | inhibition in vivo at 10 mg/kg (Mus musculus [7]) | further results |
| --- | --- | --- | --- | --- | --- | --- | --- | --- | --- | --- | --- | --- | --- | --- |
| Cc1c(N2C(=O)C(Cl)=C(Cl)C2=O)c(=O)n(-c2ccccc2)n1C | 10.8 µmol/kg | inactive | inactive | inactive | inactive | 99% | inactive | inactive | inactive | inactive | inactive | inactive | 99% | MIC (Staphylococcus aureus [3]): 250 µg/mL (≈ 710 µM); ED50 (Mus musculus [6]): 10.8 µmol/kg |
| Cc1c(N2C(=O)C(Cl)=C(Nc3ccc(Cl)c([N+](=O)[O-])c3)C2=O)c(=O)n(-c2ccccc2)n1C | 1.29 µmol/kg | inactive | inactive | inactive | inactive | 98.5% | inactive | inactive | inactive | inactive | inactive | inactive | 98.5% | inhibition in vivo at 10 mg/kg (Mus musculus [8]): 19.6%; Ratio (Mus musculus [9]): 6; Ratio (Mus musculus [10]): 103; inhibition in vivo at 10 mg/kg (Mus musculus [11]): 49%; Ratio (Mus musculus [12]): 126; LC50 at 24 h [13]: 94.2 µg/mL (≈ 193 µM) |
